Measured values of several laboratories.
Lines come from different studies, so protocols differ.

Compound	target or system	effect on	technique	strain	time	measurement	result
Cc1ccc(Cn2cc(C(=O)NN)c(=O)c3cc(Oc4ccccc4)ccc32)cc1	Trypanosoma brucei	parasite growth		RHODESIENSE		EC50	0.5 µM
Cc1[nH]c(C(=O)Nc2ccc(C(=O)NCC(=O)O)cc2N2CC[C@@H](N)C2)c(Cl)c1Cl.Cl	Enterococcus faecium	microbial growth	broth dilution	ATCC35667		MIC	> 32 µg/mL
Cc1cc(C)c(C#N)c(NCC(=O)c2ccc(F)cc2)n1	Trypanosoma brucei	parasite growth	resazurin			EC50	> 64 µM
CC(C)(C)OC(=O)N1CCN(c2cc(C(=O)NCC(=O)O)ccc2NC(=O)c2cc(Br)c(Br)[nH]2)CC1	Enterococcus faecium	microbial growth	broth dilution	ATCC35667		MIC	> 32 µg/mL
Cc1cc(C)c(C#N)c(SCC(=O)Nc2ccccc2)n1	Trypanosoma brucei	parasite growth	resazurin			EC50	> 64 µM
N=C(N)c1ccc(OCCCCCOc2ccc(C(=N)N)cc2)cc1	Trypanosoma brucei	parasite growth	resazurin		72 h	EC50	0.005 µM
Cc1cc(C)c(C(N)=O)c(SCC(=O)c2ccc(Cl)cc2Cl)n1	Trypanosoma brucei	parasite growth	resazurin	RHODESIENSE		EC50	> 64 µM
Cl.N[C@@H]1CCN(c2cc(C(=O)NCC(=O)O)ccc2NC(=O)c2cc(Br)c(Br)[nH]2)C1	Enterococcus faecium	microbial growth	broth dilution	ATCC35667		MIC	> 32 µg/mL
COc1ccnc(SCC(=O)c2ccccc2)c1C#N	Trypanosoma brucei	parasite growth	resazurin			EC50	> 64 µM
Nc1ccc(/C=C/C(=O)N2CCc3c(oc4c(-c5ccc(F)cc5)cc(-c5ccc(C(=O)N6CCC(F)(F)CC6)nn5)cc34)C2)cn1	CFPAC-1	cell growth or viability	CCK-8		72 h	IC50	> 20 µM
Cc1cc(C)c(C#N)c(SCC(=O)c2ccccn2)n1	Trypanosoma brucei	parasite growth	resazurin			EC50	> 64 µM
Cc1[nH]c(C(=O)Nc2ccc(C(=O)NCC(=O)O)cc2N2CC[C@@H](NC(=O)OC(C)(C)C)C2)c(Cl)c1Cl	Enterococcus faecium	microbial growth	broth dilution	ATCC35667		MIC	> 32 µg/mL
Nc1ccc(/C=C/C(=O)N2CCc3c(oc4c(-c5ccc(F)cc5)cc(-c5ccc(C(=O)N6C[C@@H]7[C@H](C6)C7(F)F)nn5)cc34)C2)cn1	CFPAC-1	cell growth or viability	CCK-8		72 h	IC50	> 20 µM
CC(C)(C)OC(=O)N[C@H]1CCN(c2cc(C(=O)NCC(=O)O)ccc2NC(=O)c2cc(Br)c(Br)[nH]2)C1	Enterococcus faecium	microbial growth	broth dilution	ATCC35667		MIC	> 32 µg/mL
C=CC(=O)NC1CCN(c2ncc3ncnc(Nc4ccc(Oc5ccc6c(c5)ncn6C)c(C)c4)c3n2)CC1	HCC95	cell growth or viability				EC50	2.07 µM
O=C(O)c1ccc2c(c1)nc(Nc1cccc(Cl)c1)c1ccncc12	SK-MES-1	cell growth or viability	crystal violet		48 h	IC50	4.6 µM
